The source of these data is ChEMBL document CHEMBL4477204, “Tetrahydroisoquinoline-Derived Urea and 2,5-Diketopiperazine Derivatives as Selective Antagonists of the Transient Receptor Potential Melastatin 8 (TRPM8) Channel Receptor and Antiprostate Cancer Agents” (J Med Chem, 2016).

Molecules are shown by their SMILES. The source made the active and inactive calls. The rule behind the calls is not given here.

What is called IC50 is the concentration at which inhibition is half-maximal. One may read the EC50 as the midpoint of the concentration-response curve. The term CLint scaled denotes a measure of how fast metabolising enzymes remove a compound, apart from limits set by blood flow.

Chain of Transient receptor potential cation channel subfamily M member 8 (Rattus norvegicus) (Q8R455 whole entry, looked up): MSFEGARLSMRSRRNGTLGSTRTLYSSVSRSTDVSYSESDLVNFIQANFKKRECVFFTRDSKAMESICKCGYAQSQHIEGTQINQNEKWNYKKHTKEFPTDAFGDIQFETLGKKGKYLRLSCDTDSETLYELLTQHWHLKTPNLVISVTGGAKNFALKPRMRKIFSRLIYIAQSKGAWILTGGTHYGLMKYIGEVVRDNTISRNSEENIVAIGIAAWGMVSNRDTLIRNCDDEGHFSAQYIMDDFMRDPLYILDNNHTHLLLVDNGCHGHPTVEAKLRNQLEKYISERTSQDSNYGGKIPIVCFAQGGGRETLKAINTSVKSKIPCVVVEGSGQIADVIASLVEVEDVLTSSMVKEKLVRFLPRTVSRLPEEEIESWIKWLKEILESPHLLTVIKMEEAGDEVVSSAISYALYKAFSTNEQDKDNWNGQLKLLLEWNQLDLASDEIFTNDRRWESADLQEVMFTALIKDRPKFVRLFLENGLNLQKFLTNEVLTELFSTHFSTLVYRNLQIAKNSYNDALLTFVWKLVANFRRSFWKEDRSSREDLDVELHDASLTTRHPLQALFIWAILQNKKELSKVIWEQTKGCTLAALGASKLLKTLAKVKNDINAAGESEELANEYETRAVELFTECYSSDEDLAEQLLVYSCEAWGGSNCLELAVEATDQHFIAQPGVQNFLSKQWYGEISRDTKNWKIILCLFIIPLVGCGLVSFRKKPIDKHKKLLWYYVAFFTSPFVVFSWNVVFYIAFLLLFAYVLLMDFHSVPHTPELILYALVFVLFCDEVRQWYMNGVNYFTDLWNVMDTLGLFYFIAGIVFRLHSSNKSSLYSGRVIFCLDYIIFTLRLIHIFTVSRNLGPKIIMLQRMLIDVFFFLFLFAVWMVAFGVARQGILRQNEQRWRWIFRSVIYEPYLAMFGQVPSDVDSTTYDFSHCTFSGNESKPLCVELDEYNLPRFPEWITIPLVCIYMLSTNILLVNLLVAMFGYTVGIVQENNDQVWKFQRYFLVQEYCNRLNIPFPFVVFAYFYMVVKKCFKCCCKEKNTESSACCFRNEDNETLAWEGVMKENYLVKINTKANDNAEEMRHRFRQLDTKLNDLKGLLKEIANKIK

The target in one series is T1, Transient receptor potential cation channel subfamily M member 8 (Rattus norvegicus, UniProt Q8R455). Description: Antagonist activity at recombinant rat TRPM8 expressed in HEK293 cells assessed as inhibition of icilin-induced intracellular calcium accumulation preincubated for 5 mins followed by icilin addition by Fluo-4-AM probe-based spectrofluorimetric assay.
T1 sequence (Q8R455 whole entry): as the sequence (Q8R455 whole entry, looked up) above
Conditions: not given
In kind it is cell-based. The method, boiled down:
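HEK-293 cells stably expressing the listed TRP channel (human TRPV1; rat TRPM8, TRPA1, TRPV2, TRPV3 or TRPV4) were Fluo-4-AM loaded (4 µM, 1 h, 25 °C) and suspended in Tyrode's buffer pH 7.4. Compound was added 5 min before agonist: icilin 0.25 µM (TRPM8), capsaicin 0.1 µM (TRPV1), AITC 100 µM (TRPA1), LPC 3 µM (TRPV2), thymol 100 µM (TRPV3), 4α-PDD 1 µM (TRPV4). Agonist alone was taken as 100%. IC50 from sigmoidal fit, at least triplicate.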
On the technique in general: A change in cytosolic calcium serves as a functional read-out for many receptors and channels.
Consider `COc1ccc(CCNC(=O)N2CCc3cc(OC)c(OC)cc3C2c2cccc([N+](=O)[O-])c2)cc1OC` (centres undefined), for which the IC50 is more than 50 µM.

Take `COc1ccc(CCNC(=O)N2CCc3cc(OC)c(OC)cc3C2c2ccc(Cl)cc2)cc1OC` (centres undefined): the IC50 was 31.7 µM.

For `COc1cc2c(cc1OC)C(c1cccc(-c3cccc([N+](=O)[O-])c3)n1)=NCC2`, the IC50 was 22.9 µM.

For the compound `CCC1c2cc(OC)c(OC)cc2CCN1C(=O)NCCc1ccc(OC)c(OC)c1` (centres undefined), the IC50 was more than 50 µM.

Turning to `COc1ccc(/C=C2\NC(=O)[C@@H]3Cc4cc(OC)c(OC)cc4[C@@H](c4cccc([N+](=O)[O-])c4)N3C2=O)cc1OC`, the IC50 was 35.2 µM.

Turning to `COc1ccc(/C=C2\NC(=O)[C@@H]3Cc4cc(OC)c(OC)cc4[C@@H](c4ccc(Br)cc4)N3C2=O)cc1OC`, the IC50 came out at 42.4 µM.

`CCC1c2cc(OC)c(OC)cc2CCN1C(=O)NCCc1cc(OC)c(OC)cc1C(CC)S(=O)(=O)c1ccc(C)cc1` (centres undefined): the IC50 is more than 50 µM.

As for `COc1cc2c(cc1OC)[C@@H](c1ccc(C(F)(F)F)cc1)N(C(=O)N1CCc3cc(OC)c(OC)cc3[C@@H]1c1ccc(C(F)(F)F)cc1)CC2`, the IC50 worked out at 10.6 µM.

As to `COc1ccc(CCNC(=O)N2CCc3cc(OC)c(OC)cc3C2c2ccccc2)cc1OC` (centres undefined), the IC50 came out at 1.2 µM.

In the case of `COc1cc2c(cc1OC)[C@@H](c1ccc(F)cc1)N(C(=O)N1CCc3cc(OC)c(OC)cc3[C@@H]1c1ccc(F)cc1)CC2`, the half-maximal inhibitory concentration (IC50) is more than 50 µM.

For `COc1ccc(/C=C2\NC(=O)[C@@H]3Cc4cc(OC)c(OC)cc4[C@@H](c4ccccc4Cl)N3C2=O)cc1OC`, the IC50 was determined as 39.3 µM.

Turning to `COc1ccc(CCNC(=O)NCCc2ccc(OC)c(OC)c2)cc1OC`, the IC50 is more than 50 µM.

In the case of `CCCC1c2cc(OC)c(OC)cc2CCN1C(=O)NCCc1ccc(OC)c(OC)c1` (centres undefined), the IC50 is more than 50 µM.

On to `COc1ccc(/C=C2\NC(=O)[C@@H]3Cc4cc(OC)c(OC)cc4[C@@H](c4ccccc4)N3C2=O)cc1OC`, for which the IC50 came to 12.8 µM.

On to `COc1ccc(CCNC(=O)N2CCc3cc(OC)c(OC)cc3C2c2ccc(Br)cc2)cc1OC` (centres undefined), for which the IC50 came to 48.2 µM.

As to `COc1cc2c(cc1OC)[C@@H](c1ccc(Oc3ccc([N+](=O)[O-])cc3)cc1)N(C(=O)N1CCc3cc(OC)c(OC)cc3[C@@H]1c1ccc(Oc3ccc([N+](=O)[O-])cc3)cc1)CC2`, the IC50 is more than 50 µM.

Regarding `COc1cc2c(cc1OC)C(c1ccc(C(F)(F)F)cc1)N(C(C)=O)CC2` (centres undefined), the IC50 was more than 50 µM.

The next series deals with T1, Transient receptor potential cation channel subfamily M member 8. Description: Agonist activity at recombinant rat TRPM8 expressed in HEK293 cells assessed as increase in intracellular calcium accumulation by Fluo-4-AM probe-based spectrofluorimetric assay. In kind it is cell-based. As to conditions: hek293. Summed up: (§1)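 HEK-293 cells stably expressing rat TRPM8 were loaded with Fluo-4-AM (4 µM, 0.02% Pluronic F-127) for 1 h at 25 °C in serum-free EMEM. They were then washed and suspended in Tyrode's buffer pH 7.4 in a stirred cuvette. [Ca2+]i fluorescence (ex 488/em 516 nm) was read before and after compound addition. Wild-type HEK-293 response was subtracted. Efficacy is expressed versus 4 µM ionomycin; EC50 comes from a sigmoidal fit.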
For `COc1ccc(CCNC(=O)N2CCc3cc(OC)c(OC)cc3C2c2cccc([N+](=O)[O-])c2)cc1OC` (centres undefined), the EC50 result was “Not Active”.

Regarding `COc1ccc(CCNC(=O)N2CCc3cc(OC)c(OC)cc3C2c2ccc(Cl)cc2)cc1OC` (centres undefined), the EC50 result is “Not Active”.

With `COc1cc2c(cc1OC)C(c1cccc(-c3cccc([N+](=O)[O-])c3)n1)=NCC2`, the EC50 result was “Not Active”.

Take `CCC1c2cc(OC)c(OC)cc2CCN1C(=O)NCCc1ccc(OC)c(OC)c1` (centres undefined): the EC50 entry is “Not Active”.

For `COc1ccc(/C=C2\NC(=O)[C@@H]3Cc4cc(OC)c(OC)cc4[C@@H](c4cccc([N+](=O)[O-])c4)N3C2=O)cc1OC`, the EC50 entry is listed as “Not Active”.

For the compound `COc1ccc(/C=C2\NC(=O)[C@@H]3Cc4cc(OC)c(OC)cc4[C@@H](c4ccc(Br)cc4)N3C2=O)cc1OC`, the EC50 result is “Not Active”.

For the compound `COc1cc2c(cc1OC)[C@@H](c1ccc(C(F)(F)F)cc1)N(C(=O)N1CCc3cc(OC)c(OC)cc3[C@@H]1c1ccc(C(F)(F)F)cc1)CC2`, the EC50 result is “Not Active”.

Take `COc1ccc(CCNC(=O)N2CCc3cc(OC)c(OC)cc3C2c2ccccc2)cc1OC` (centres undefined): the EC50 result was “Not Active”.

As for `COc1cc2c(cc1OC)[C@@H](c1ccc(F)cc1)N(C(=O)N1CCc3cc(OC)c(OC)cc3[C@@H]1c1ccc(F)cc1)CC2`, the EC50 entry is recorded as “Not Active”.

For the compound `COc1ccc(/C=C2\NC(=O)[C@@H]3Cc4cc(OC)c(OC)cc4[C@@H](c4ccccc4Cl)N3C2=O)cc1OC`, the EC50 result is recorded as “Not Active”.

On to `COc1ccc(CCNC(=O)NCCc2ccc(OC)c(OC)c2)cc1OC`, for which the EC50 entry is “Not Active”.

On to `CCCC1c2cc(OC)c(OC)cc2CCN1C(=O)NCCc1ccc(OC)c(OC)c1` (centres undefined), for which the EC50 entry is listed as “Not Active”.

Consider `COc1ccc(CCNC(=O)N2CCc3cc(OC)c(OC)cc3C2c2ccc(Br)cc2)cc1OC` (centres undefined), for which the EC50 result is given as “Not Active”.

Take `COc1cc2c(cc1OC)[C@@H](c1ccc(Oc3ccc([N+](=O)[O-])cc3)cc1)N(C(=O)N1CCc3cc(OC)c(OC)cc3[C@@H]1c1ccc(Oc3ccc([N+](=O)[O-])cc3)cc1)CC2`: the EC50 result is listed as “Not Active”.

With `COc1cc2c(cc1OC)C(c1ccc(C(F)(F)F)cc1)N(C(C)=O)CC2` (centres undefined), the EC50 result is on record as “Not Active”.

The series is the same for the next values; noted with them: read-out: EC50.
On to `CCC1c2cc(OC)c(OC)cc2CCN1C(=O)NCCc1cc(OC)c(OC)cc1C(CC)S(=O)(=O)c1ccc(C)cc1` (centres undefined), for which the EC50 was 26.1 µM.

As to `COc1ccc(/C=C2\NC(=O)[C@@H]3Cc4cc(OC)c(OC)cc4[C@@H](c4ccccc4)N3C2=O)cc1OC`, the EC50 stood at 15.9 µM.

Another series has as its target Transient receptor potential cation channel subfamily M member 8 (Rattus norvegicus) (UniProt Q8R455). The series is described as follows: Agonist activity at recombinant rat TRPM8 expressed in HEK293 cells assessed as increase in intracellular calcium accumulation by Fluo-4-AM probe-based spectrofluorimetric assay relative to ionomycin. In kind it is cell-based.
Conditions: not given
Summed up: as §1
Consider `CCC1c2cc(OC)c(OC)cc2CCN1C(=O)NCCc1cc(OC)c(OC)cc1C(CC)S(=O)(=O)c1ccc(C)cc1` (centres undefined), for which the Activity is 15.3%.

Consider `COc1ccc(/C=C2\NC(=O)[C@@H]3Cc4cc(OC)c(OC)cc4[C@@H](c4ccccc4)N3C2=O)cc1OC`, for which the Activity is 14.7%.

The target is the same in another series. Description: Agonist activity at recombinant rat TRPM8 expressed in HEK293 cells assessed as increase in intracellular calcium accumulation up to 10 uM by Fluo-4-AM probe-based spectrofluorimetric assay. In kind it is cell-based.
Conditions: not given
Summed up: as §1
As for `CCC1c2cc(OC)c(OC)cc2CCN1C(=O)NCCc1cc(OC)c(OC)cc1C(CC)S(=O)(=O)c1ccc(C)cc1` (centres undefined), the outcome was inactive.

For `COc1ccc(/C=C2\NC(=O)[C@@H]3Cc4cc(OC)c(OC)cc4[C@@H](c4ccccc4)N3C2=O)cc1OC`, the result was inactive.

System in another series: not listed separately
Description: in vitro. Conditions: C57BL/6, mouse, liver microsomes. (In general: Liver microsomes are vesicles of endoplasmic reticulum, rich in cytochrome P450 enzymes.)
For the compound `COc1ccc(CCNC(=O)N2CCc3cc(OC)c(OC)cc3C2c2ccccc2)cc1OC` (centres undefined), the CLint scaled at 1 h, 3 µM worked out at 39.6 mL/min/kg.
